From ChEMBL document CHEMBL1126736, “Synthesis and antiherpes virus activity of 1,5-anhydrohexitol nucleosides” (J Med Chem, 1993)
Converted amounts (≈) assume the structure as drawn.

What was measured:
CCRF-CEM = assay: Inhibitory concentration required to reduce the growth of human CEM cells by 50%; type: functional, cell-based
Method in brief: (§1)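 Cytostatic assay. The value is the concentration that reduces the growth (viability) of the cells by 50%.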

Cytomegalovirus [1] = assay: Inhibitory concentration against CMV strain AD169 in human embryonic lung (HEL) cell culture; type: functional; settings: Human betaherpesvirus 5
Method in brief: (§2)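 Plaque-reduction assay in human embryonic lung (HEL) cells grown in 96-well trays. The value is the concentration that reduces virus plaque formation by 50%. Single representative experiment.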

Cytomegalovirus [2] = assay: Inhibitory concentration against CMV strain Davis in human embryonic lung (HEL) cell culture; type: functional; settings: Human betaherpesvirus 5; method in brief: as §2
FM3A = assay: Inhibitory concentration required to reduce the growth of murine FM3A cells by 50%; type: functional, cell-based; settings: Mus musculus; method in brief: as §1
Human alphaherpesvirus 1 [3] = assay: Inhibitory concentration against HSV type 1 strain F in human embryonic skin muscle (ESM) fibroblast cell culture; type: functional
Method in brief: (§3)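 Assay in human embryonic skin-muscle (ESM) cells grown in 96-well trays. The value is the concentration that reduces virus-induced cytopathicity by 50%. Single representative experiment.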

Human alphaherpesvirus 1 [4] = assay: Inhibitory concentration against HSV type 1 strain KOS in human embryonic skin muscle (ESM) fibroblast cell culture; type: functional
Human alphaherpesvirus 1 [5] = assay: Inhibitory concentration against HSV type 1 strain Mc Intyre in human embryonic skin muscle (ESM) fibroblast cell culture; type: functional; method in brief: as §3
Human alphaherpesvirus 2 [6] = assay: Inhibitory concentration against HSV type 2 strain 196 in human embryonic skin muscle (ESM) fibroblast cell culture; type: functional; method in brief: as §3
Human alphaherpesvirus 2 [7] = assay: Inhibitory concentration against HSV type 2 strain G in human embryonic skin muscle (ESM) fibroblast cell culture; type: functional; method in brief: as §3
Human alphaherpesvirus 2 [8] = assay: Inhibitory concentration against HSV type 2 strain Lyons in human embryonic skin muscle (ESM) fibroblast cell culture; type: functional; method in brief: as §3
HEL = assay: Inhibitory concentration required to inhibit cell growth by 50% in human embryonic lung (HEL) cell culture; type: functional
Method in brief: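 Uninfected HEL cells grown in 96-well trays. The value is the concentration that reduces cell growth by 50%. Single representative experiment.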

Human alphaherpesvirus 3 [9] = assay: (§4) Inhibitory concentration against TK-VZV strain YS-R in human embryonic lung (HEL) cell culture; type: functional; method in brief: as §2
L1210 = assay: Inhibitory concentration required to reduce the growth of murine L1210 cells by 50%; type: functional, cell-based; settings: Mus musculus; method in brief: as §1
MT4 = assay: Inhibitory concentration required to reduce the growth of human MT-4 cells by 50%; type: functional, cell-based; method in brief: as §1
MOLT-4 = assay: Inhibitory concentration required to reduce the growth of human MOLT-4 cells by 50%; type: functional, cell-based; method in brief: as §1
Human alphaherpesvirus 1 [10] = assay: Inhibitory concentration against TK-HSV type 1 strain B2006 in human embryonic skin muscle (ESM) fibroblast cell culture; type: functional; method in brief: as §3
[11] = system: Vesicular stomatitis virus; assay: Inhibitory concentration against VSV in human embryonic skin muscle (ESM) fibroblast cell culture; type: functional
Vaccinia virus = assay: Inhibitory concentration against VV in human embryonic skin muscle (ESM) fibroblast cell culture; type: functional; settings: Orthopoxvirus vaccinia
Human alphaherpesvirus 3 [12] = assay: Inhibitory concentration against VZV strain YS in human embryonic lung (HEL) cell culture; type: functional
[13] = system: Human immunodeficiency virus 1; assay: Inhibitory concentration required to achieve 50% protection of MT-4 cells against cytopathicity of […]; type: functional, organism-based; settings: Human immunodeficiency virus 1, MT4
Method in brief: (§5)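 MT-4 cells infected with HIV-1 (strain III_B) or HIV-2 (strain ROD). The value is the concentration that protects the cells from virus cytopathicity by 50%.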

Human alphaherpesvirus 3 [14] = assay: Inhibitory concentration against VZV strain OKA in human embryonic lung (HEL) cell culture; type: functional
ESM = assay: Inhibitory concentration required for morphologic alteration in normal cell in human embryonic skin muscle (ESM) fibroblast cell culture; type: functional
Method in brief: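 Uninfected ESM cells in 96-well trays, examined under the microscope. The value is the minimal concentration that causes a detectable change in normal cell morphology. Tested up to 400 μg/mL. Single representative experiment.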

Human alphaherpesvirus 3 [15] = assay: Inhibitory concentration against TK-VZV strain 07-1 in human embryonic lung (HEL) cell culture; type: functional
[16] = system: Human immunodeficiency virus 2; assay: Inhibitory concentration required to achieve 50% protection of MT-4 cells against cytopathicity of […]; type: functional, organism-based; settings: Human immunodeficiency virus 2, MT4; method in brief: as §5
Human alphaherpesvirus 3 [17] = assay: as §4; type: functional; remark: listed apart in the source

Structure (SMILES)	IC50 (CCRF-CEM) [µg/mL]	MIC (Cytomegalovirus [1]) [µg/mL]	MIC (Cytomegalovirus [2]) [µg/mL]	IC50 (FM3A) [µg/mL]	MIC (Human alphaherpesvirus 1 [3]) [µg/mL]	MIC (Human alphaherpesvirus 1 [4]) [µg/mL]	MIC (Human alphaherpesvirus 1 [5]) [µg/mL]	MIC (Human alphaherpesvirus 2 [6]) [µg/mL]	MIC (Human alphaherpesvirus 2 [7]) [µg/mL]	MIC (Human alphaherpesvirus 2 [8]) [µg/mL]	MIC (HEL) [µg/mL]	IC50 (L1210) [µg/mL]	MIC (Human alphaherpesvirus 1 [10]) [µg/mL]	MIC [11] [µg/mL]	MIC (Vaccinia virus) [µg/mL]	MIC (Human alphaherpesvirus 3 [12]) [µg/mL]	MIC (Human alphaherpesvirus 3 [14]) [µg/mL]	MIC (ESM) [µg/mL]	MIC (Human alphaherpesvirus 3 [15]) [µg/mL]	MIC (Human alphaherpesvirus 3 [17]) [µg/mL]	other results
Nc1ncnc2c1ncn2[C@@H]1CO[C@H](CO)[C@@H](O)C1	> 100	> 10	> 10	97.5 (≈ 368 µM)	4 (≈ 15.1 µM)	7 (≈ 26.4 µM)	20 (≈ 75.4 µM)	0.04 (≈ 0.151 µM)	7 (≈ 26.4 µM)	1 (≈ 3.77 µM)	> 50	> 100	150 (≈ 565 µM)	> 200	40 (≈ 151 µM)	4 (≈ 15.1 µM)	4 (≈ 15.1 µM)	> 400	10 (≈ 37.7 µM)		MIC (Human alphaherpesvirus 3 [9]): 3.2 µg/mL (≈ 12.1 µM); IC50 (MT4): 12.5 µg/mL (≈ 47.1 µM); IC50 (MOLT-4): > 100 µg/mL; IC50 [13]: > 4 µg/mL; IC50 [16]: > 4 µg/mL
Nc1ccn(C2COC(CO)C(O)C2)c(=O)n1 (stereo not drawn)	1.4 (≈ 5.8 µM)	0.64 (≈ 2.65 µM)	0.75 (≈ 3.11 µM)	28 (≈ 116 µM)	1 (≈ 4.15 µM)	0.7 (≈ 2.9 µM)	2 (≈ 8.29 µM)	0.02 (≈ 0.0829 µM)	0.04 (≈ 0.166 µM)	0.02 (≈ 0.0829 µM)	2 (≈ 8.29 µM)	29 (≈ 120 µM)	4 (≈ 16.6 µM)	> 400	2 (≈ 8.29 µM)	0.27 (≈ 1.12 µM)	0.04 (≈ 0.166 µM)	> 400	0.75 (≈ 3.11 µM)	0.64 (≈ 2.65 µM)	IC50 (MT4): 1.1 µg/mL (≈ 4.56 µM); IC50 (MOLT-4): 0.87 µg/mL (≈ 3.61 µM); IC50 [13]: > 0.8 µg/mL; IC50 [16]: > 0.8 µg/mL
Cc1cn(C2COC(CO)C(O)C2)c(=O)[nH]c1=O (stereo not drawn)	> 100	> 10	> 10	> 100	40 (≈ 156 µM)	40 (≈ 156 µM)	7 (≈ 27.3 µM)	40 (≈ 156 µM)	150 (≈ 585 µM)	20 (≈ 78 µM)	> 50	> 100	> 400	> 400	> 400	> 100	> 100	> 400	> 100	100 (≈ 390 µM)	IC50 (MT4): > 100 µg/mL; IC50 (MOLT-4): > 100 µg/mL; IC50 [13]: 36 µg/mL (≈ 140 µM); IC50 [16]: > 100 µg/mL
Nc1nc(O)c2ncn([C@@H]3CO[C@H](CO)[C@@H](O)C3)c2n1	21 (≈ 74.7 µM)	1.5 (≈ 5.33 µM)	1.2 (≈ 4.27 µM)	12.3 (≈ 43.7 µM)	0.2 (≈ 0.711 µM)	0.2 (≈ 0.711 µM)	0.7 (≈ 2.49 µM)	0.02 (≈ 0.0711 µM)	0.1 (≈ 0.356 µM)	0.01 (≈ 0.0356 µM)	20 (≈ 71.1 µM)	5.4 (≈ 19.2 µM)	20 (≈ 71.1 µM)	> 2	7 (≈ 24.9 µM)	0.1 (≈ 0.356 µM)	0.9 (≈ 3.2 µM)	> 400	4 (≈ 14.2 µM)	2.8 (≈ 9.95 µM)	IC50 (MT4): 21 µg/mL (≈ 74.7 µM); IC50 (MOLT-4): 14 µg/mL (≈ 49.8 µM); IC50 [13]: > 4 µg/mL; IC50 [16]: > 4 µg/mL
O=c1[nH]c(=O)n(C2COC(CO)C(O)C2)cc1I (stereo not drawn)	> 100	> 10	> 10	> 100	0.07 (≈ 0.19 µM)	0.07 (≈ 0.19 µM)	0.07 (≈ 0.19 µM)	0.07 (≈ 0.19 µM)	0.07 (≈ 0.19 µM)	0.07 (≈ 0.19 µM)	> 50	> 100	> 200	> 200	> 200	> 100	> 100	> 400	> 100	> 100	IC50 (MT4): > 100 µg/mL; IC50 (MOLT-4): > 100 µg/mL; IC50 [13]: > 100 µg/mL; IC50 [16]: > 100 µg/mL
Nc1nc2c(ncn2COCCO)c(=O)[nH]1 [ACYCLOVIR]					0.4 (≈ 1.78 µM)	0.02 (≈ 0.0888 µM)	0.7 (≈ 3.11 µM)	2 (≈ 8.88 µM)	0.02 (≈ 0.0888 µM)	0.7 (≈ 3.11 µM)	> 200		70 (≈ 311 µM)	> 400	> 400						
O=c1[nH]c(=O)n([C@H]2C[C@H](O)[C@@H](CO)O2)cc1/C=C/Br [BRIVUDINE]		> 100	> 100		0.004 (≈ 0.012 µM)	0.004 (≈ 0.012 µM)	0.02 (≈ 0.06 µM)	300 (≈ 901 µM)	10 (≈ 30 µM)	70 (≈ 210 µM)	> 200		> 400	> 200	2 (≈ 6 µM)	0.0015 (≈ 0.0045 µM)	0.0007 (≈ 0.0021 µM)	> 400	8 (≈ 24 µM)	30 (≈ 90.1 µM)	
Nc1nc2c(ncn2COC(CO)CO)c(=O)[nH]1 [GANCICLOVIR]		3 (≈ 11.8 µM)	6.2 (≈ 24.3 µM)		0.007 (≈ 0.0274 µM)	0.004 (≈ 0.0157 µM)	0.001 (≈ 0.00392 µM)	0.02 (≈ 0.0784 µM)	0.004 (≈ 0.0157 µM)	0.02 (≈ 0.0784 µM)	85 (≈ 333 µM)		2 (≈ 7.84 µM)	> 400	70 (≈ 274 µM)	0.072 (≈ 0.282 µM)	0.02 (≈ 0.0784 µM)		0.1 (≈ 0.392 µM)	0.9 (≈ 3.53 µM)	
O=c1[nH]c(=O)n([C@H]2C[C@H](O)[C@@H](CO)O2)cc1I [IDOXURIDINE]					0.2 (≈ 0.565 µM)	0.2 (≈ 0.565 µM)	1 (≈ 2.82 µM)	0.2 (≈ 0.565 µM)	0.2 (≈ 0.565 µM)	0.2 (≈ 0.565 µM)	> 50		70 (≈ 198 µM)	> 400	0.7 (≈ 1.98 µM)	0.4 (≈ 1.13 µM)	0.17 (≈ 0.48 µM)	> 400	4 (≈ 11.3 µM)	4 (≈ 11.3 µM)	
